Experimental findings from ChEMBL document CHEMBL1149254, “The discovery of orally active triaminotriazine aniline amides as inhibitors of p38 MAP kinase” (J Med Chem, 2004) are described below.

Assay [1] has as its target Mitogen-activated protein kinase 14 (Homo sapiens, UniProt Q16539). In words: Inhibition of human p38-alpha expressed in Escherichia coli.
For another assay, the system named is THP-1. In words: Inhibition of LPS-induced TNFalpha production in human THP1 cells by ELISA. It is filed as functional, cell-based. A digest of the protocol: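 THP-1 cells grown in RPMI 1640 with 10% FBS, 40000 cells/well. Compound or vehicle was added (1% DMSO final), then LPS at 1 μg/mL final. Cells were incubated overnight at 37 °C, 5% CO2. TNF in the supernatant was measured by sandwich ELISA: anti-human TNF capture, biotinylated polyclonal detection, streptavidin-peroxidase read-out.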

pIC50: −log10 of the molar value.

Mitogen-activated protein kinase 14, sequence (Q16539 whole entry): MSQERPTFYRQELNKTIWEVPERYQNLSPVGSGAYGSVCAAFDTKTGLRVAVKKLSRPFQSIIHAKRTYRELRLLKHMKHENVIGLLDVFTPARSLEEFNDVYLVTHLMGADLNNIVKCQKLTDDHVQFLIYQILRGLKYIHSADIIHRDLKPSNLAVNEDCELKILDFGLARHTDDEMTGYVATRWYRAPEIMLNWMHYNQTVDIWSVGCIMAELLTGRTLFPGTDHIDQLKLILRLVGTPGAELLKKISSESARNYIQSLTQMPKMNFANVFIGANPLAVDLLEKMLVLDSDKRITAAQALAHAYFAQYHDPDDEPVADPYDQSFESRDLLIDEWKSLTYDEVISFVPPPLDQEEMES

Regarding `Cc1ccc(C(N)=O)cc1Nc1nc(NC[C@@H]2CC[C@H]3C[C@@H]2C3(C)C)nc(N[C@H]2CCNC2)n1`, the pIC50 (commonly the negative decadic logarithm of the IC50, by convention in mol/L) in assay [1] was 7.28; in the assay with THP-1, 5.96. `Cc1ccc(C(=O)O)cc1Nc1nc(N(C)CC(C)(C)C)nc(N2CCCN(C)CC2)n1` had a pIC50 in assay [1] of less than 6.00. Take `Cc1ccc(C(N)=O)cc1Nc1nc(N[C@H]2CCNC2)nc(N(C)CC2CCCCC2)n1`: the values for the negative logarithm of the IC50 (pIC50) (in assay [1]; in the assay with THP-1) were 6.60 and 5.89, respectively. The like results for `Cc1ccc(C(N)=O)cc1Nc1nc(N[C@H]2CCNC2)nc(N(C)CC(C)c2ccccc2)n1` (stereo partly specified) were, in that order, 7.08 and 5.59. With `Cc1ccc(C(N)=O)cc1Nc1nc(N)nc(NC[C@@H]2CC[C@H]3C[C@@H]2C3(C)C)n1`, in assay [1], the negative logarithm of the IC50 (pIC50) is 5.23. Take `Cc1ccc(C(=O)NO)cc1Nc1nc(N[C@H]2CCNC2)nc(N(C)CC(C)(C)C)n1`: the negative logarithm of the IC50 (pIC50) in assay [1] was 7.80; with THP-1, 6.82. The like results for `CONC(=O)c1ccc(C)c(Nc2nc(N(C)CC(C)(C)C)nc(N3CCN(C)CC3)n2)c1` were, in that order, 7.24 and 6.80.

For `Cc1ccc(C(N)=O)cc1Nc1nc(N[C@H]2CCNC2)nc(N(C)CC(C)(C)C)n1`, the results for the pIC50 (in assay [1]; in the assay on THP-1) were 7.62 and 6.78, respectively. As to `Cc1ccc(C(N)=O)cc1Nc1nc(NCCc2ccc(F)cc2)nc(N[C@H]2CCNC2)n1`, the negative logarithm of the IC50 (pIC50) in assay [1] is 6.64; in the assay on THP-1, less than 5.30. As to `Cc1ccc(C(=O)NC2CCCC2)cc1Nc1nc(N[C@H]2CCNC2)nc(N(C)CC(C)(C)C)n1`, the negative-log IC50 (pIC50) in assay [1] is 7.00; in the assay on THP-1, 6.89. Consider `Cc1ccc(C(=O)NC(C)C)cc1Nc1nc(N[C@H]2CCNC2)nc(N(C)CC(C)(C)C)n1`, for which the results for the pIC50 (in assay [1]; in the assay with THP-1) were 7.29 and 6.82, respectively. In the case of `CONC(=O)c1ccc(C)c(Nc2nc(N(C)CC(C)(C)C)nc(N3CCCNCC3)n2)c1`, the pIC50 is 7.28 in assay [1] and 6.88 in the assay with THP-1.

For the compound `Cc1ccc(C(N)=O)cc1Nc1nc(NC[C@@H]2CC[C@H]3C[C@@H]2C3(C)C)nc(N2CCCN(C)CC2)n1`, the pIC50 in assay [1] was 5.85. With `Cc1ccc(C(N)=O)cc1Nc1nc(NC[C@@H]2CC[C@H]3C[C@@H]2C3(C)C)nc(N2CCCNCC2)n1`, the negative-log IC50 (pIC50) is 5.87 in assay [1] and 5.77 with THP-1. The like results for `Cc1ccc(C(N)=O)cc1Nc1nc(NCC(C)C)nc(N[C@H]2CCNC2)n1` were, in that order, 7.14 and less than 5.30.

On to `COCCNC(=O)c1ccc(C)c(Nc2nc(N[C@H]3CCNC3)nc(N(C)CC(C)(C)C)n2)c1`, for which the values for the pIC50 (in assay [1]; in the assay with THP-1) were 6.58 and 6.17, respectively. The corresponding values for `CCNC(=O)c1ccc(C)c(Nc2nc(N[C@H]3CCNC3)nc(N(C)CC(C)(C)C)n2)c1` are 7.51 and 6.85.

`Cc1ccc(C(N)=O)cc1Nc1nc(N[C@H]2CCNC2)nc(N(C)CC(C)C)n1`: the pIC50 was 7.55 in assay [1] and 6.49 in the assay with THP-1. The corresponding values for `CONC(=O)c1ccc(C)c(Nc2nc(N[C@H]3CCNC3)nc(N(C)CC(C)(C)C)n2)c1` are 8.10 and 7.80. Turning to `Cc1ccc(C(=O)NCc2ccccc2)cc1Nc1nc(N[C@H]2CCNC2)nc(N(C)CC(C)(C)C)n1`, the negative logarithm of the IC50 (pIC50) was 7.19 in assay [1] and 7.07 in the assay on THP-1. For `COC(=O)c1ccc(C)c(Nc2nc(N[C@H]3CCNC3)nc(N(C)CC(C)(C)C)n2)c1`, the pIC50 in assay [1] was 6.46; in the assay on THP-1, less than 6.60. The corresponding values for `CONC(=O)c1ccc(C)c(Nc2nc(N(C)CC(C)(C)C)nc(N3CCNCC3)n2)c1` are 7.74 and 6.92.
